Rin1 Abl inh = blocks binding of human Rin1 to Abl | TR-FRET Rin1/Abl binding, biochemical | inhibition, % at 7.35 µM | actives 0.4% (n = 360,000); in the data active = inhibition above about 5%, passing the limit was not always enough
UBC13 inh = inhibitors of human UBC13 polyubiquitin chain formation | TR-FRET | actives 0.47% (n = 330,000) | AID 485273 | inhibition, % at 20 µM; in the data active = inhibition above about 45%, passing the limit was not always enough
Target sequence (P61088 whole entry, looked up): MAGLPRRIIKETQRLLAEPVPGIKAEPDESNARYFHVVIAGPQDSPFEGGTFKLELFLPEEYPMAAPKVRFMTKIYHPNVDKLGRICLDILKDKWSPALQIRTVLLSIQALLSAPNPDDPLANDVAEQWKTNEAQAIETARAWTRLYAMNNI
PAD4 FP inh = PAD4 (human) enzyme inhibition; Q9UM07; recombinant PAD4, RCA probe fluorescence polarization; inhibition, % at 6.36 µM; actives 0.41% (n = 330,000); AID 485272;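 active = percent inhibition above a cutoff equal to the mean of all tested compounds plus 3 SD, cut at about 15% in these data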;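 also: 0% = PAD4 with RCA probe and DMSO and 100% = probe without PAD4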
UBC9 SUMO inh = blocks human SUMOylation mediated by UBC9; HTRF SUMOylation assay, SAE1/SAE2 + UBC9, in vitro; P63279; actives 0.36% (n = 290,000); inhibition, % at 35 µM; in the data active = inhibition above about 50%, passing the limit was not always enough
Target sequence (P63279 whole entry, looked up): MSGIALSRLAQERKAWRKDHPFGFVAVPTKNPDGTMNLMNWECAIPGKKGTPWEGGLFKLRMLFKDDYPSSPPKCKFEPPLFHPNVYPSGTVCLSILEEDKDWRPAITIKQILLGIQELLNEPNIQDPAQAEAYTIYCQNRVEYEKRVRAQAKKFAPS
GSTO1 inh = counter-screen for RBBP9 inhibitors: inhibitors of human GSTO1. P78417. AID 1974. recombinant GSTO1, activity-based probe fluorescence polarization. actives 1.1% (n = 300,000). inhibition, % at 5.96 µM;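 active = inhibition above the campaign mean inhibition plus 3 SD, cut at about 35% in these data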;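 also: 0% = GSTO1-1 with DMSO and 100% = wells lacking GSTO1-1 enzyme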
Target sequence (P78417 whole entry, looked up): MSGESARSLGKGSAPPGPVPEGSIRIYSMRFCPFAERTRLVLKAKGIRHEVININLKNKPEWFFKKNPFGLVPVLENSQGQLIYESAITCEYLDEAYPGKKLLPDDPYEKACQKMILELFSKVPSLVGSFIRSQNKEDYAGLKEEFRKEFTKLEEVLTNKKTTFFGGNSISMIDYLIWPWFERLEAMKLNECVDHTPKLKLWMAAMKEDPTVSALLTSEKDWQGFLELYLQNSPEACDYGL
Apaf1 inhib = inhibitors of human Apaf-1 apoptosome. O14727. reconstituted apoptosome caspase-3 activity, DEVD-Rh110 fluorescence. inhibition, % at 20 µM. actives 0.71% (n = 330,000). AID 489030; active = inhibition of at least 40% at 20 µM;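 also: plate controls were DMSO wells for no effect and DEVD-CHO caspase inhibitor wells for full effect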
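Material: reconstituted apoptosome with Apaf-1, cytochrome c, caspase-9, procaspase-3, dATP; medium: pH 7.5 Hepes buffer with CHAPS, BSA, DTT; also added: cytochrome c and DEVD-Rh110 substrate; timing: 30 min plus 50 min, RT; signal: Rh110 fluorescence intensity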
Rin1-Abl confirm = Rin1-Abl interaction inhibition confirmation. shares compounds with Rin1 Abl inh. TR-FRET Rin1-Abl binding, purified proteins. inhibition, % at 7.35 µM. actives 49% (n = 1,300). AID 602124
GFP quencher = counter-screen for Rin1-Abl inhibitors: GFP fluorescence quenchers; shares compounds with Rin1 Abl inh; inhibitors/quenchers counterscreen; inhibition, % at 6.75 µM; actives 8.5% (n = 1,300);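 also: ABL1-eGFP fusion protein alone without its partner RIN1-SBP; 0% = protein with vehicle and 100% = wells lacking protein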
GFP quench DR = GFP fluorescence interference dose response; GFP fluorescence interference/quenching counterscreen; shares compounds with Rin1 Abl inh; AID 602182; 230 tested, under 10 active; IC50, µM; call rule not given here;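 also: ABL1-eGFP fusion protein alone without its RIN1 binding partner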
* marks the source's active call; other numbers are inactive results; ? = inconclusive; . = no result shown. Compounds with a hit are over-represented: about 2.2% of the library has one in this group of screens. Rule as the data show it, unless noted: active = inhibition above about 6.5%; inactive = the rest.

SMILES	Rin1 Abl inh	UBC13 inh	PAD4 FP inh	UBC9 SUMO inh	GSTO1 inh	Apaf1 inhib	Rin1-Abl confirm	GFP quencher	others
O=c1c(O)c(-c2ccc(O)c(O)c2)oc2cc(O)ccc12	23*	.	.	.	.	.	22*	2	GFP quench DR=>68
c1cc2c(cc1CNc1ccc(N3CCOCC3)cc1)OCO2	1	-1	-4	.	.	-1	.	.
Cc1[nH]n(-c2ccccc2)c(=O)c1C(=O)Nc1ccccc1	-1	3	-6	11	-11	6	.	.
CCOC(=O)CCCCC(=O)c1[nH]c(=O)[nH]c1CSc1nc2ccccc2[nH]1	84*	-3	-2	1	13	8	88*	0	GFP quench DR=>68
O=C(Nc1cccc(S(=O)(=O)N2CCCCCC2)c1)C1CCN(C(=O)c2ccc(F)cc2)CC1	3	5	-2	.	-5	6	.	.
Cc1nn(Cc2c(Cl)cccc2Cl)c(C)c1NC(=O)c1cnn2c(C(F)F)cc(-c3ccccc3)nc12	12*	-29	7	29	9	21	-2	0
Cc1ccc(NC(=O)COC(=O)Cc2c[nH]c3ccccc23)cc1F	10*	2	.	.	.	21	-2	2
O=C(O)c1cccc2cccc(-c3c4ccc(=O)c(O)c-4oc4c(O)c(O)ccc34)c12	41*	.	.	.	.	.	45*	28*
CCCc1c(C(=O)Nc2cc(C)on2)cnn1-c1ccccc1	8.7*	5	6	25	7	-3	-1	-1
CC(NC(=O)c1ccc(F)cc1F)C1CC2CCC1C2 (configuration not stated)	8.1*	0	2	-12	6	12	-1	0
CC(C)CC1C(=O)N(Cc2cn(CCC3OCCCO3)nn2)CCS(=O)(=O)N1Cc1ccc(-c2cccc(N(C)C)c2)cc1 (configuration not stated)	-7	.	.	.	.	.	.	.
COc1ccc2c(CC(=O)Nc3ccc4nc(N5CCOCC5)sc4c3)coc2c1	2	.	.	.	.	.	.	.
C[C@H](CO)N1C[C@H](C)[C@@H](CN(C)Cc2ccncc2)Oc2c(NC(=O)c3ccncc3)cccc2C1=O	9.3*	5	5	.	.	0	9.5*	0
Cc1cc(=O)oc2cc(OCC3CC(c4ccccc4)=NO3)ccc12 (configuration not stated)	11*	2	-1	10	-2	4	-5	-2
Cn1c(=O)c2cc(NC(=O)Cc3cccc4ccccc34)ccc2n1-c1ccccc1	0	.	.	.	.	.	.	.
Cc1cc[n+](CC[n+]2ccc(C)cc2)cc1	-3	-3	2	.	5	19	.	.
Cc1ccc(CNC(=O)Cc2ccc(NC3=NC4CS(=O)(=O)CC4S3)cc2)cc1 (configuration not stated)	10*	6	-9	14	0	-4	6	1
O=C(O)CN(c1ccccc1[N+](=O)[O-])S(=O)(=O)c1ccccc1	5	-4	-3	6	12	2	.	.
CC(Oc1ccc(Cl)cc1)C(=O)Nc1ccc(S(=O)(=O)N2CCOCC2)cc1 (configuration not stated)	3	6	2	-9	6	9	.	.
CCCS(=O)(=O)NC(=O)C1(C)CCCN(C(=O)c2ccc(F)c(Cl)c2)C1 (configuration not stated)	17*	.	.	.	.	.	-2	-2
CCC(C)c1ccc(S(=O)(=O)N2CC(=O)Nc3ccccc32)cc1 (configuration not stated)	5.8*	-2	-2	6	0	7	-1	1
Cc1cccc(C)c1N(CC(=O)NCc1ccco1)C(=O)CNS(=O)(=O)c1ccc(F)cc1	-1	0	3	-19	5	0	.	.
Oc1ccc(/C=N/NC(=S)Nc2cccnc2)c(O)c1O	31*	.	.	?	.	.	19*	15*
O=C(Nc1ccc(Cl)cc1)Nc1nnc(-c2ccncc2)s1	0	.	-2	-6	-5	.	.	.
CCNc1nc(NC(C)C)nc(-c2ccncc2)n1	0	.	.	.	.	.	.	.
SMILES	Rin1 Abl inh	UBC13 inh	PAD4 FP inh	UBC9 SUMO inh	GSTO1 inh	Apaf1 inhib	Rin1-Abl confirm	GFP quencher	others
O=C(c1cc2sccc2n1Cc1ccc(F)cc1)N1CCN(c2nc3ccccc3s2)CC1	1	-3	2	-56	-11	22	.	.
O=C(NCCC(=O)N1CCN(c2ccccc2O)CC1)c1ccc(Br)cc1	1	-7	-6	.	6	2	.	.
CC1=NN(c2ccccc2)C(=O)/C1=C\c1ccc(Oc2ccc([N+](=O)[O-])cc2[N+](=O)[O-])cc1	7.4*	-64	51*	95*	77*	92*	1	0
CCCCc1nnc(NC(=O)c2ccc(OCc3c(C)noc3C)cc2)s1	17*	-4	.	.	.	9	28*	0	GFP quench DR=>68
CCOc1ccc(CCNC(=O)CN2C(=O)c3cccnc3Oc3ccc(Cl)cc32)cc1	26*	-12	-2	8	-1	16	24*	-2	GFP quench DR=>68
CN(C)c1ccc(CNC(=O)C2Cc3c(-c4cccc(C(N)=O)c4)ccnc3O2)cc1 (configuration not stated)	7.0*	.	.	.	.	.	7.2*	-2
CCOC(=O)C1(Cc2ccccc2)CCN(Cc2cn[nH]c2-c2ccccc2)CC1	9.5*	14	2	6	2	-6	-1	-1
CC(C)NC(=O)CC1C(=O)NCCN1CC(c1ccccc1)c1ccccc1 (configuration not stated)	8.7*	-6	1	12	6	6	1	-1
O=C(CCO)c1ccc(O)cc1	29*	4	10	50	37*	-23	33*	7	GFP quench DR=>67
O=C(/C=C/[C@H]1O[C@@H](n2ccc(=O)[nH]c2=O)[C@H](O)[C@@H]1O)NCCN1CCCCC1	2	.	.	.	.	.	.	.
COc1ccccc1CN1CCC(CNS(=O)(=O)c2cc(-c3cc(C)no3)ccc2OC)CC1	12*	10	-1	-5	-6	1	1	0
COC(=O)c1ccc(COC(=O)C23CC4CC(CC(O)(C4)C2)C3)o1	20*	-1	9	16	1	8	17*	1	GFP quench DR=>68
CCOc1cc2c(cc1/C=C/C(=O)O)OC(C)C2 (configuration not stated)	-4	12	2	47	20	-13	.	.
Cc1cc(C(=O)N2CCC2(C)C(=O)Nc2cccc3ccccc23)nn1C (configuration not stated)	-3	.	.	.	.	.	.	.
COc1cccc(CN(C)C(=O)c2cc(S(=O)(=O)N3CCCC3)ccc2C)c1OC	8.9*	2	1	.	.	7	4	-1
CCS(=O)(=O)CCSc1nc2ccccc2o1	0	-2	0	-10	12	3	.	.
O=C(CN1C2CCCC1CC(NC(=O)c1ccco1)C2)Nc1ccccc1 (configuration not stated)	0	0	2	10	10	2	.	.
